ChEMBL document CHEMBL4138113, “Novel propanamides as fatty acid amide hydrolase inhibitors” (Eur J Med Chem, 2017)
Calls of active or inactive are those of the source.

What was measured:
Homo sapiens = organism: Homo sapiens; test: Selectivity ratio of IC50 for FAAH T488A mutant (unknown origin) expressed in human HeLa cells after 2 hrs to IC50 for FAAH (unknown origin) expressed in human HeLa cells transfected with empty vector after 2 hrs; type: cell-based
[1] = molecular target: Fatty-acid amide hydrolase 1 (Homo sapiens, UniProt O00519, T488A); test: Inhibition of FAAH T488A mutant (unknown origin) expressed in human HeLa cells using [3H]AEA as substrate after 2 hrs by liquid scintillation counting analysis; type: cell-based
[2] = molecular target: T1, Fatty-acid amide hydrolase 1 (Mus musculus) (UniProt O08914); test: Inhibition of B6CBAF1/J mouse brain FAAH using [3H]AEA as substrate after 10 mins in presence of N-(3-Chloropyridin-2-yl)-2-(4-((2-(trifluoromethyl)pyridin-4-yl)amino)phenyl)propanamide by Dixon plot analysis
T1 sequence (whole entry): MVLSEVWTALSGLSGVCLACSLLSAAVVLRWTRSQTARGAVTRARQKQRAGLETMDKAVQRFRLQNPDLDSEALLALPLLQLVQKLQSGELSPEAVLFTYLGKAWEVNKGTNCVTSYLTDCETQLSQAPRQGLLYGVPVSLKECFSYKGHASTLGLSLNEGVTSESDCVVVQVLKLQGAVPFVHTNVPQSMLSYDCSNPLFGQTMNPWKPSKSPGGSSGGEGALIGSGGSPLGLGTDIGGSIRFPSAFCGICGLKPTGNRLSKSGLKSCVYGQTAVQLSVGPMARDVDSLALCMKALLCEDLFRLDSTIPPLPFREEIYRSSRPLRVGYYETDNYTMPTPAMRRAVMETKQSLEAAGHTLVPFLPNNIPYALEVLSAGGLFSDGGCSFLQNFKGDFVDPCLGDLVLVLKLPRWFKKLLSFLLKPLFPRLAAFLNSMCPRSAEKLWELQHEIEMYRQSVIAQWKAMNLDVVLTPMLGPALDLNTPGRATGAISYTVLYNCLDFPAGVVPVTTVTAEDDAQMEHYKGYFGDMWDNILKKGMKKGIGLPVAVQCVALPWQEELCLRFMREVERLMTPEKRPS
How it was run: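 Kinetic study in brain homogenate from male B6CBAF1/J mice (0.3 µg protein per assay). [3H]AEA hydrolysis ran for 10 min at 37 °C in Tris-EDTA buffer, pH 7.4, with the AEA:fatty acid-free BSA ratio held at 1:~4.5. Products were separated on charcoal and counted by scintillation. Competitive, mixed-type and non-competitive fits were compared by Akaike's criterion.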

Sequence of Fatty-acid amide hydrolase 1 (O00519 whole entry T488A): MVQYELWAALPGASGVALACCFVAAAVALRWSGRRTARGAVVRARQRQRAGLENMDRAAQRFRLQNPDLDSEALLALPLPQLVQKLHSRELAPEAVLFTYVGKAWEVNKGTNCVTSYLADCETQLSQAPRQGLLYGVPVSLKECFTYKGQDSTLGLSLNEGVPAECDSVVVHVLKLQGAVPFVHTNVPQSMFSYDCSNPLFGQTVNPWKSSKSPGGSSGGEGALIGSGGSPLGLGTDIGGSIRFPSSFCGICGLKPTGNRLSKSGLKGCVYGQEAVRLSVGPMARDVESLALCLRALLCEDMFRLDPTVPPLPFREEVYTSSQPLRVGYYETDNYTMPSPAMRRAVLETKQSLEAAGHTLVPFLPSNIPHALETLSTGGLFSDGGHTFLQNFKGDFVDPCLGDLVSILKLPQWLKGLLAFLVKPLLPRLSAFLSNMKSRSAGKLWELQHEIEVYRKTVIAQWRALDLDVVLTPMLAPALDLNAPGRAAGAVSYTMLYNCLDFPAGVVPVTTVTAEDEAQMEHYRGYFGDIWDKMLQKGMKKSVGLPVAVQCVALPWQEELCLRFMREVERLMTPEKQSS

IC50 [1]: 1.9 to 9.4 µM
inhibition [2]: Active
Structure (SMILES): Cc1cccnc1NC(=O)C(C)c1ccc(Nc2ccnc(C(F)(F)F)c2)cc1 (stereo not drawn)
Ratio IC50 (Homo sapiens): 3.8
